Assay outcomes from PubChem.
ARNT TACC3 PPI = ARNT/TACC3 interaction disruption; Q9Y6A5; AlphaScreen His-ARNT PAS-B/GST-TACC3 binding, luminescence; TACC3 fragment carries E629A point mutation; inhibition, % at 9.99 µM; 390,000 tested, 0.66% active;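 active = mean inhibition of replicates at least 50% and at least half of replicates each reaching 50%; inconclusive = half or more replicates reach 50% but mean below 50%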
DENV2 CPE rescue = DENV2-induced cell death inhibition | DENV2-infected cells, cytopathic effect rescue, plate reader | CPE inhibition, % at 9.99 µM | AID 651640 | 350,000 tested, 1.7% active; in the data active = CPE inhibition above about 20%, passing the limit was not always enough; inconclusive = no clear call, values can overlap the other calls; tested in BHK-21 cells
FN deposition inh = fibronectin deposition inhibition; inhibition, % at 12.6 µM; AH1F fibroblasts, Alexa488-fibronectin deposition fluorescence, overnight; 350,000 tested, 0.086% active;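 active = mean inhibition across replicates of 30% or more, regardless of how many single replicates reach that level; inconclusive = mean under 30% yet at least half of replicates reach 30%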
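Measured by – fluorescence 485/525 nm · System – AH1F fibroblast monolayer, labelled fibronectin deposition · Amount – 10000 cells per well · Buffer or medium – serum-reduced DMEM (2% serum) · Doses – single dose, pinned · Also added – fluorescent fibronectin at 24 nM final · Schedule – 1 h cell attachment, overnight exposure to compound and label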
Xi reactivation = X-chromosome reactivation activator. XiGFP mouse fibroblasts, % GFP-positive cells imaging, 3 d; cells co-treated with 5-aza-dC sensitizer; scaled so ellipticine positive control = 100%. activation, % at 7.58 µM. 360,000 tested, 0.055% active. AID 743238;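 active = mean normalized replicate activation at least 10% and every replicate at or above 10%; inconclusive = only one of the two criteria met; inactive = mean below 10% and not all replicates reach 10%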
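Assay system: SV40-immortalized XiGFP fibroblast cells, line 68-5-11; buffer or medium: DMEM plus 5-aza-dC sensitizer; compound: one concentration, pinned; timing: compounds 3 days, fix/stain 15 min at room temperature; benchmarks: positive control ellipticine, 6 µM final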
FGF22 binding = binders of recombinant human FGF22 by thermal shift | Q9HCT0 | SYPRO orange fluorescence; percent of sucrose octasulfate shift, DMSO zero | activity (Tm shift, normalised), % at 9.99 µM | 340,000 tested, 1.5% active | AID 651658;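 active = mean Tm shift, scaled 0 neutral to 100 positive control, at about 1.3% or above, every replicate too, limit read from the data; inconclusive = no clear call, values can overlap the other calls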
Target sequence (Q9HCT0 whole entry, looked up): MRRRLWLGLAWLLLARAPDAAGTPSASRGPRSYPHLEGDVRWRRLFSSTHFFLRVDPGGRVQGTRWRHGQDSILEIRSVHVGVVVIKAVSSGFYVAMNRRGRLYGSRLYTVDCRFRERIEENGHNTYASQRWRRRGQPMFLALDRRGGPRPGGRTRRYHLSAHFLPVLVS
SIRT5 inh = inhibitors of human sirtuin-5 desuccinylase; Q9NXA8; Purified SirT5, succinyl-peptide AMC, trypsin-coupled fluorescence; inhibition, % at 15 µM; 330,000 tested, 1.1% active; AID 652115; in the data active = inhibition above about 15%; inconclusive = no clear call, values can overlap the other calls
Target sequence (Q9NXA8 whole entry, looked up): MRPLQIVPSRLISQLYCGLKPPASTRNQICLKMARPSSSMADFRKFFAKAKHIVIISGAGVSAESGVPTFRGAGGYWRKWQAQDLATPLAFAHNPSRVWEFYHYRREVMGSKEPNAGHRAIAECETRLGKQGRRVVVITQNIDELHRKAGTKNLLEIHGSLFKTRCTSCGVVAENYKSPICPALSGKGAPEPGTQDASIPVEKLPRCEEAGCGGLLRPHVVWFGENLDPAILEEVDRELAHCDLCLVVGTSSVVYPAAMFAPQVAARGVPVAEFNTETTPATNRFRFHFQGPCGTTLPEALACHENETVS
A number is an active result; n = inactive; u = inconclusive; x = not tested or not shown; + = active, no number. Most compounds without a hit are left out; they make up all but 3.8% or so of the library.

SMILES	ARNT TACC3 PPI	DENV2 CPE rescue	FN deposition inh	Xi reactivation	FGF22 binding	SIRT5 inh
CNC(=S)NCCc1ccc(OC)cc1	x	n	n	n	43	n
C[C@@H](NC(=O)C[C@@H]1CC[C@H]2[C@@H](COC[C@H](O)CN2C(=O)Nc2ccccc2)O1)c1ccccc1	n	113	n	n	n	n
C[C@@H]1CN([C@@H](C)CO)C(=O)c2cc(NS(=O)(=O)c3cccs3)ccc2O[C@H]1CN(C)Cc1ccc(-c2ccccc2)cc1	n	n	n	n	n	n
C[C@H](CO)N1C[C@H](C)[C@@H](CN(C)Cc2ccc3c(c2)OCO3)Oc2ccc(NC(=O)Cc3cn(C)c4ccccc34)cc2C1=O	n	n	n	n	n	n
COC(CNC(=O)C1CCCN(S(=O)(=O)c2c(C)noc2/C=C/c2cccs2)C1)OC (configuration not stated)	n	n	n	n	1.4	n
Cc1c(NS(=O)(=O)c2cccc(C(=O)NC(C)c3ccccc3)c2)c(=O)n(-c2ccccc2)n1C (configuration not stated)	n	n	n	n	n	n
O=C(OCC(=O)N1CCc2ccccc21)[C@@H]1CCCN1S(=O)(=O)c1ccccc1F	n	49	n	n	n	n
C[C@@H](NC(=O)C[C@@H]1CC[C@@H]2[C@H](COC[C@H](O)CN2C(=O)Nc2ccccc2)O1)c1ccccc1	n	n	n	n	n	n
CCCC(=O)N1CC2(CN(C(=O)C3CC3)C2)c2c(n(C)c3cc(OC)ccc23)[C@H]1CO	x	n	n	n	x	n
C[C@H]1CN([C@@H](C)CO)C(=O)c2cc(C3=CCCCC3)cnc2O[C@H]1CN(C)C(=O)c1ccc2c(c1)OCO2	n	n	n	n	n	n
COCC(C)n1c(SCC(=O)Nc2cc(C)on2)nc2ccccc2c1=O (configuration not stated)	n	n	n	n	x	n
O=C(c1cn[nH]c1)N1CCc2c([nH]c3ccccc23)C1c1c(F)cccc1Cl (configuration not stated)	n	n	n	n	43.5	n
CO[C@@H]1CN(C)C(=O)c2ccc(NC(C)=O)cc2OC[C@@H](C)N(C(=O)CN2CCOCC2)C[C@@H]1C	n	28.1	n	n	n	n
COCC(=O)Nc1ccc2c(c1)C(=O)N(C)C[C@@H](OC)[C@H](C)CN(Cc1cc(F)ccc1F)[C@@H](C)CO2	n	n	n	n	n	n
O=C(NCc1cccc(F)c1)[C@@H]1[C@@H](CO)[C@@H]2Cn3c(cccc3=O)[C@H]1N2C(=O)c1cnccn1	+	82	x	n	n	n
O=C(Nc1ccccc1)N[C@@H]1CC[C@@H](CCNC(=O)c2ccccc2F)O[C@@H]1CO	n	n	x	n	n	n
O=C1CCC/C=C/C[C@H](CC(=O)N(CCO)Cc2ccccc2)C(=O)N[C@@H](Cc2ccccc2)CO1	n	24.8	n	n	x	x
Cc1ccc(CN2CCN(Cc3cccc(OCCO)c3)CC2CCO)o1 (configuration not stated)	n	n	n	n	44	n
C[C@@H]1CN([C@H](C)CO)C(=O)c2cc(NC(=O)c3ccncc3)ccc2O[C@H]1CN(C)S(=O)(=O)c1cn(C)cn1	n	n	n	n	n	n
C[C@H]1CN([C@@H](C)CO)C(=O)c2cccc(NC(=O)C3CCCCC3)c2O[C@@H]1CN(C)C(=O)Nc1ccc2c(c1)OCO2	n	58	x	n	n	n
O=C(CCn1nnc2ccccc21)N/N=C\Cc1ccccc1	x	x	n	n	43	n
C/C(=N/NC(=O)c1ccccn1)c1ccncc1	n	n	n	n	n	n
C[C@H]1CCCCO[C@H](CN(C)C(=O)Nc2ccccc2)[C@@H](C)CN([C@@H](C)CO)C(=O)c2cc(NC(=O)Nc3ccc(C(F)(F)F)cc3)ccc2O1	x	59.8	x	n	n	n
Nc1cc(Cl)ccc1Oc1ccccc1	n	x	n	x	x	x
CCOCCCNc1c2c(nc3cc(-c4ccc(F)cc4)nn13)CCC2	x	n	n	n	43.1	n
SMILES	ARNT TACC3 PPI	DENV2 CPE rescue	FN deposition inh	Xi reactivation	FGF22 binding	SIRT5 inh
O=C(c1ccccc1)N1C[C@H]2[C@@H](c3ccccc31)[C@@H](CO)N2Cc1ccccn1	n	n	n	n	n	n
O=C(Nc1ccc(S(=O)(=O)Nc2nccs2)cc1)C1CC(=O)N(c2ccc(Cl)cc2)C1 (configuration not stated)	n	n	n	n	n	n
Cc1ccc(CNC(=O)CSc2ccc(-c3cccs3)nn2)cc1	n	20	n	n	n	x
COc1ccc2c3c(n(C)c2c1)[C@H](CO)N(C(=O)C1CCC1)CC31CN(C(=O)CN(C)C)C1	x	n	x	n	n	n
C/C(=N/NC(=O)c1ccc(C(C)(C)C)cc1)c1ccccn1	65	n	n	n	x	n
Cc1ccccc1-c1cccc([C@@H]2C[C@H]3[C@H](CON3C)CN2Cc2ccccc2)c1	n	n	+	n	n	n
COc1ccc(C(=O)COC(=O)CCN2C(=O)C3C4CC(C(Br)C4Br)C3C2=O)cc1 (configuration not stated)	n	x	n	x	x	x
Cc1ccc(S(=O)(=O)N(C)C[C@H]2OCCCC[C@@H](C)Oc3ccc(NC(=O)CCCN(C)C)cc3C(=O)N([C@@H](C)CO)C[C@@H]2C)cc1	n	n	n	n	n	n
C[C@H](CO)N1C[C@H](C)[C@H](CN(C)Cc2ccc(C(=O)Nc3ccccc3N)cc2)Oc2ccc(NC(=O)NC3CCCCC3)cc2CC1=O	x	n	x	n	n	n
Cc1ccc(S(=O)(=O)Nc2ccc3c(c2)C(=O)N([C@H](C)CO)C[C@H](C)[C@H](CN(C)C(=O)Nc2ccc(C(F)(F)F)cc2)OCCCC[C@H](C)O3)cc1	n	53	n	n	n	n
C[C@H]1CN([C@@H](C)CO)C(=O)c2cc(NC(=O)C3CCCCC3)ccc2O[C@@H]1CN(C)S(C)(=O)=O	n	n	x	n	n	n
CNC(=O)C[C@H]1CC[C@H]2[C@H](COc3ccc(NC(=O)c4cscn4)cc3C(=O)N2C)O1	n	n	n	n	n	x
COc1cccc(-c2ccc([C@H]3[C@H](CO)N4CCCCN(CC5CC5)C[C@@H]34)cc2)c1	n	42	x	n	n	n
CC(=O)Nc1ccc2c(c1)CC(=O)N(C)C[C@@H](C)[C@H](CN(C)C)O2	x	x	n	n	x	x
